# Laboratory results reported in ChEMBL document CHEMBL1938337, “Discovery of novel, potent, and selective inhibitors of 3-phosphoinositide-dependent kinase (PDK1)” (J Med Chem, 2011).
# Columns and labels:
# [1] = Solubility of the compound at pH 6.5; type: physicochemical; details: buffer
# [2] = Clearance in human liver microsomes; type: ADME, Microsome; details: read-out: CLH
# [3] = target: T1, 3-phosphoinositide-dependent protein kinase 1 (Homo sapiens, UniProt O15530); experiment: Inhibition of PDK1-mediated AKT1 phosphorylation at T308 in human SKOV3 cells after 2 hrs by ELISA; type: cell-based, SK-OV-3
# T1 sequence (O15530 whole entry): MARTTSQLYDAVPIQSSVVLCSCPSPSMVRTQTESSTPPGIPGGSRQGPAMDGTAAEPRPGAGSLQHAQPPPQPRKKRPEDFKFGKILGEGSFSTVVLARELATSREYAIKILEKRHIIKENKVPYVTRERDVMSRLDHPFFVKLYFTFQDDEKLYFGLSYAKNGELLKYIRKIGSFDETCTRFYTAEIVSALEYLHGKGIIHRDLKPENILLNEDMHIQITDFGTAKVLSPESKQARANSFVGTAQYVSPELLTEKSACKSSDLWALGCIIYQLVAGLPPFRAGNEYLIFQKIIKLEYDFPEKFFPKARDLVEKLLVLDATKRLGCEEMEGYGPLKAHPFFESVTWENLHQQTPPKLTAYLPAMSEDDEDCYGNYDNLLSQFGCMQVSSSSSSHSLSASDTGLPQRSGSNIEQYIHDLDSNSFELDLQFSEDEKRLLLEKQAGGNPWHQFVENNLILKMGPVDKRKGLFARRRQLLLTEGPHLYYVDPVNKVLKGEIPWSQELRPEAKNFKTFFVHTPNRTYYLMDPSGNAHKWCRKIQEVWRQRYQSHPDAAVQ
# Method in brief: (§1)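 Cells seeded at 50,000 per well and left to adhere overnight. Inhibitor was added as a 3-fold serial dilution from 0.0169 nM to 10 μM for 2 h, then cells were lysed. Lysates were tested in a commercial pAKT-T308 sandwich ELISA per the kit protocol. IC50 from duplicates, each run repeated at least twice.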
# A549 = experiment: Antiproliferative activity against human A549 cells after 72 hrs by resazurin reduction assay; type: functional, cell-based; details: A549, 72 h
# Method in brief: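 Cells seeded at 3,000 per well, left to adhere overnight, then given inhibitor as a 3-fold serial dilution from 0.0169 nM to 10 μM. After 72 h, 250 μg/mL resazurin was added, followed by 6 h more at 37 °C. Fluorescence was read at ex 560 / em 590 nm.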
# [4] = target: T1, 3-phosphoinositide-dependent protein kinase 1; experiment: Inhibition of PDK1-mediated AKT1 phosphorylation at T308 in human H460 cells after 2 hrs by ELISA; type: cell-based; method in brief: as §1
# [5] = target: Serine/threonine-protein kinase PAK 4 (Homo sapiens) (UniProt O96013); experiment: Inhibition of PAK4 at 1 uM
# [6] = target: T2, Serine/threonine-protein kinase Sgk1 (Homo sapiens) (UniProt O00141); experiment: Inhibition of SGK at 1 uM
# T2 sequence (whole entry): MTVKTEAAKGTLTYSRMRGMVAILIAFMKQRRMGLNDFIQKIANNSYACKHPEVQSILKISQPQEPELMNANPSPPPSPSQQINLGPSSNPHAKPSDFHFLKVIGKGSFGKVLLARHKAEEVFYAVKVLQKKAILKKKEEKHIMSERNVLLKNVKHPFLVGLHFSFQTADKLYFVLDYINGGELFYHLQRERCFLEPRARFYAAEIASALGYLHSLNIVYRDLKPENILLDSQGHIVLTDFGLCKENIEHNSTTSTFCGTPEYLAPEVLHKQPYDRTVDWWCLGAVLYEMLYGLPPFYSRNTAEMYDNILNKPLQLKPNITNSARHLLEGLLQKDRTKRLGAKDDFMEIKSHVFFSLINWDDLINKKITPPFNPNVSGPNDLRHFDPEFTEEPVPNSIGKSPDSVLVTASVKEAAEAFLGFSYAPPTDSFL
# [7] = target: T3, Serine/threonine-protein kinase Chk1 (Homo sapiens) (UniProt O14757); experiment: Inhibition of CHEK1 at 1 uM
# T3 sequence (whole entry): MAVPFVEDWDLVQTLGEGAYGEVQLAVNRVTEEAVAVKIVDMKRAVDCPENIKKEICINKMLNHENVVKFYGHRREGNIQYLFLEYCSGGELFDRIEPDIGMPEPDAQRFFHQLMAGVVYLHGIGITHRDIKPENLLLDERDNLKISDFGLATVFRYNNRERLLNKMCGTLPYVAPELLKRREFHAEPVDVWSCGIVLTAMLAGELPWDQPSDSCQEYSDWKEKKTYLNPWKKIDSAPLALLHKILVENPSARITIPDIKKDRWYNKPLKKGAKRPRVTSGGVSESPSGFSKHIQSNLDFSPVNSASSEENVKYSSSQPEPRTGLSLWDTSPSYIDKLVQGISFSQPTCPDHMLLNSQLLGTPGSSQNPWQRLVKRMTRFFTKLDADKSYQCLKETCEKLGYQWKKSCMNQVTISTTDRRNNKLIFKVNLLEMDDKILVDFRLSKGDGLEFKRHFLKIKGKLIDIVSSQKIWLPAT
# [8] = Inhibition of PRKCB2 at 1 uM
# [9] = target: Casein kinase II subunit alpha' (Homo sapiens) (UniProt P19784); experiment: Inhibition of CSNK2A2 at 1 uM
# [10] = target: Insulin receptor (Homo sapiens) (UniProt P06213); experiment: Inhibition of INSR at 1 uM
# [11] = target: T4, Serine/threonine-protein kinase Nek2 (Homo sapiens) (UniProt P51955); experiment: Inhibition of NEK2 at 1 uM
# T4 sequence (whole entry): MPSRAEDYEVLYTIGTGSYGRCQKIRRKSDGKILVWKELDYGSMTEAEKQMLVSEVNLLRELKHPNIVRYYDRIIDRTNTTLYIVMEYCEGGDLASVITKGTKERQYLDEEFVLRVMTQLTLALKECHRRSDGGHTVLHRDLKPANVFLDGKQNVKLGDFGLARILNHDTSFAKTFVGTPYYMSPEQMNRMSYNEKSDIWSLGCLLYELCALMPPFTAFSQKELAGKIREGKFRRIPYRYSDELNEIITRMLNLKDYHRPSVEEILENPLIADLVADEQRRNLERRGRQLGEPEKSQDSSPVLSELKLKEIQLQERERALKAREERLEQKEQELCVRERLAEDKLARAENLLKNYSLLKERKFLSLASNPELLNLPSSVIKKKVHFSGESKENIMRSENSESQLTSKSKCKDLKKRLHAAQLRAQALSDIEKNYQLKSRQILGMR
# [12] = target: High affinity nerve growth factor receptor (Homo sapiens, UniProt P04629); experiment: Inhibition of TrkA
# Sequence of High affinity nerve growth factor receptor (P04629 whole entry): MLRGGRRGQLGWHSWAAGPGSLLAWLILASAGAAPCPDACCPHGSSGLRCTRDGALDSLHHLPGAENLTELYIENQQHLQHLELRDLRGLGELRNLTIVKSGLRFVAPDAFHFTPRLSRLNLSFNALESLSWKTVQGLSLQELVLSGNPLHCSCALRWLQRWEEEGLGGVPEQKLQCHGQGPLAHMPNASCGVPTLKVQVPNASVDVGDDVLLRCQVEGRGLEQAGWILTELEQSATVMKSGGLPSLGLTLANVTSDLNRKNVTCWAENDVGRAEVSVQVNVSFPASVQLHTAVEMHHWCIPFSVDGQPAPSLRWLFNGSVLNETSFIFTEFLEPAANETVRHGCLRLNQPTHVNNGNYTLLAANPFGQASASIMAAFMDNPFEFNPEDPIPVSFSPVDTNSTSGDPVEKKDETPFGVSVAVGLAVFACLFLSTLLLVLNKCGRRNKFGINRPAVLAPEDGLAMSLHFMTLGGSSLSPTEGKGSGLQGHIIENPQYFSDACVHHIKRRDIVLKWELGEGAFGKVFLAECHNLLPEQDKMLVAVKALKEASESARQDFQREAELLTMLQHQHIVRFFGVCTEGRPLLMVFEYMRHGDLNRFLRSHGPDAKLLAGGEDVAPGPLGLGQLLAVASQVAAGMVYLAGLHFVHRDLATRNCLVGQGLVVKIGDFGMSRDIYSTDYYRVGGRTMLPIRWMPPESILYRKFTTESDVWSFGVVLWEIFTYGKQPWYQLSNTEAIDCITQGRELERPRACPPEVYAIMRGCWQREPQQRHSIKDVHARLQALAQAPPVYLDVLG
# Sequence of Casein kinase II subunit alpha' (Homo sapiens) (P19784 whole entry, looked up): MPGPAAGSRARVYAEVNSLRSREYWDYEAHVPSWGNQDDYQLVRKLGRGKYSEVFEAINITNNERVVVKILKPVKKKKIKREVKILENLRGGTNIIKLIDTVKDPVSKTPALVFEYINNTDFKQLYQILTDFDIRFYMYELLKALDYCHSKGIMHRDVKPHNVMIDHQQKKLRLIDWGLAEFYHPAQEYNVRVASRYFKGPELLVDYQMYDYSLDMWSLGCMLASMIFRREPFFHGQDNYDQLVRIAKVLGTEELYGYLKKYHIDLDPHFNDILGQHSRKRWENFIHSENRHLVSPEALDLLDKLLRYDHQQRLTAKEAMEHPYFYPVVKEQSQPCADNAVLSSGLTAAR
# Sequence of Insulin receptor (Homo sapiens) (P06213 28-758 limits assumed): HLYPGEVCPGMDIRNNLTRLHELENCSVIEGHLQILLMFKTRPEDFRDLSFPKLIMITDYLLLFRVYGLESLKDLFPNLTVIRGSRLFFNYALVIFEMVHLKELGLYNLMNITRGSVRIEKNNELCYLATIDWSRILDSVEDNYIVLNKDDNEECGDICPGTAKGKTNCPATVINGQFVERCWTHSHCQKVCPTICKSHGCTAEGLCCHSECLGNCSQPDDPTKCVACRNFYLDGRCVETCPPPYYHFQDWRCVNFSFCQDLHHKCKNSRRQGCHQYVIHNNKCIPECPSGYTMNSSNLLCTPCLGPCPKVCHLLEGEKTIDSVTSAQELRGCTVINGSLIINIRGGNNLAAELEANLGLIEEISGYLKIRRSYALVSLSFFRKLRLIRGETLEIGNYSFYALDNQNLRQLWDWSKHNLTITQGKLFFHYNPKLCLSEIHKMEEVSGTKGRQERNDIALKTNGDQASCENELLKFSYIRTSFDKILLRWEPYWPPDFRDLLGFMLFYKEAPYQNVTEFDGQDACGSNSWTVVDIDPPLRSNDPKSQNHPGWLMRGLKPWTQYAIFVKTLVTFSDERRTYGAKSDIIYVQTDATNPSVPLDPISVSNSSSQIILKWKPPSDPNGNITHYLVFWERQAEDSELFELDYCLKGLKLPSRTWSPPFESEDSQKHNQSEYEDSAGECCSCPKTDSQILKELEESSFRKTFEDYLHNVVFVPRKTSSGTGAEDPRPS
# Sequence of Insulin receptor (Homo sapiens) (P06213 763-1382 limits assumed): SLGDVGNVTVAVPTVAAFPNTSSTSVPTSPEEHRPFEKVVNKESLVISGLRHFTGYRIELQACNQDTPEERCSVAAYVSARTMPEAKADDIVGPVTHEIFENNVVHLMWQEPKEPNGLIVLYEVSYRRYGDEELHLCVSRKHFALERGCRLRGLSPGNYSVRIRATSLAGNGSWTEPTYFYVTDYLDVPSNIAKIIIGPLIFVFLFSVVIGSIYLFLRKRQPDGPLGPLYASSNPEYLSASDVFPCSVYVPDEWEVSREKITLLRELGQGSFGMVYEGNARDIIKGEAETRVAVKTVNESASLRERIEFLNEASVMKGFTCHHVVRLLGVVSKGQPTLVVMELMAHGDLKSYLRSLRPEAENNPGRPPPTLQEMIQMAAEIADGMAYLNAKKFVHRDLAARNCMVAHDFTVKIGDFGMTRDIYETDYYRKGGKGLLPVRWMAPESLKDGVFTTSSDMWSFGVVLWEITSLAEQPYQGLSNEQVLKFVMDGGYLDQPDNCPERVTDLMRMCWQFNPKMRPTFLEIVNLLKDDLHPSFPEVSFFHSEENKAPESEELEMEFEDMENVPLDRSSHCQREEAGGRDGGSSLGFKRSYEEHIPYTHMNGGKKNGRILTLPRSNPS
# Sequence of Serine/threonine-protein kinase PAK 4 (Homo sapiens) (O96013 whole entry, looked up): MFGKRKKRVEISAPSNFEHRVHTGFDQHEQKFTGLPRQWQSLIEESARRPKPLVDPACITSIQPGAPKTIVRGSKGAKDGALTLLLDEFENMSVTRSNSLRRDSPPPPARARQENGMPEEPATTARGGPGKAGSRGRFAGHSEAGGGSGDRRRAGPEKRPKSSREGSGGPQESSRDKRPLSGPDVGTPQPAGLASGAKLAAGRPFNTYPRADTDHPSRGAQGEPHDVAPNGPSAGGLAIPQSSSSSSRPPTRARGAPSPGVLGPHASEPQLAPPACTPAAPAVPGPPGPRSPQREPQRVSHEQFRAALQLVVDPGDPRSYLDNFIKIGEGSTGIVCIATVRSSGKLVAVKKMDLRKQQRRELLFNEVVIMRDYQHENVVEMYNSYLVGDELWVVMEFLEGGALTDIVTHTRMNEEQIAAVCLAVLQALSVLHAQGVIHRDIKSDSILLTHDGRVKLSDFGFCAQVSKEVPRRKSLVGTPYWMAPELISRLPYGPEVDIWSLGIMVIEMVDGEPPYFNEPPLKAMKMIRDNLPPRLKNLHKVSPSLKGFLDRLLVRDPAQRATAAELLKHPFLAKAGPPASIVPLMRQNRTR
compound,measurement,setting,value
CC(=O)N1CC[C@@H](Nc2cncc(C(=O)c3cn(C(C)C)c4ncnc(N)c34)n2)[C@H]1c1ccccc1,solubility,[1],510 µM
same,microsomal CLint,[2],110 µL/min/mg
same,IC50,[3],200 nM
same,EC50,A549,5200 nM
same,IC50,[4],320 nM
same,inhibition,[5],25%
same,inhibition,[6],30%
same,inhibition,[7],7%
same,inhibition,[8],1%
same,inhibition,[9],2%
same,inhibition,[10],4%
same,inhibition,[11],-3%
same,IC50,[12],910 nM
CC(=O)N1CC[C@@H](Nc2cncc(C(=O)c3cn(C(C)C)c4ncnc(N)c34)n2)[C@H]1c1ccc(F)cc1,solubility,[1],390 µM
same,microsomal CLint,[2],120 µL/min/mg
same,IC50,[3],70 nM
same,EC50,A549,2200 nM
same,IC50,[4],160 nM
same,inhibition,[5],46%
same,inhibition,[6],61%
same,inhibition,[7],24%
same,inhibition,[8],15%
same,inhibition,[9],8%
same,inhibition,[10],3%
same,inhibition,[11],-2%
same,IC50,[12],620 nM
CC(C)n1cc(C(=O)c2cncc(N[C@@H]3CCN(C=O)[C@@H]3c3ccc(F)cc3)n2)c2c(N)ncnc21,solubility,[1],290 µM
same,microsomal CLint,[2],62 µL/min/mg
same,IC50,[3],70 nM
same,EC50,A549,1800 nM
same,IC50,[4],120 nM
same,inhibition,[5],63%
same,inhibition,[6],48%
same,inhibition,[7],38%
same,inhibition,[8],14%
same,inhibition,[9],4%
same,inhibition,[10],4%
same,inhibition,[11],3%
same,IC50,[12],200 nM
